SMILES strings stand for the structures. *1 amine or outer side, *2 acyl side, *3 side chain or, on linkers, in order; H or OH if unused. Where a SMILES comes first, the peptide text is derived from it. Bridges are numbered along the chain shown (N, C = ends). [ ]: non-standard residue; d: D form. The star is where a group is joined. Staurosporine = CO[C@@H]1[C@H](N(C)*)C[C@H]2O[C@]1(C)n1c3ccccc3c3c4c(c5c6ccccc6n2c5c31)C(=O)NC4; Suc = O=C(CCC(=O)[*:2])[*:1]; Dap = NC[C@H](N)C(=O)O; βAla = NCCC(=O)O

The target in experiment [1] is Casein kinase I isoform delta (Homo sapiens) (UniProt P48730). Kind of experiment: Binding affinity to human CSNK1D at 500 nM by cell-based competition binding assay relative to control in presence of DTT. The method, boiled down: (§1)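 Commercial (Ambit) competitive kinase-binding panel of 90 kinases measured the binding profile. Run under reducing conditions of 7.5 mM DTT. Binding is expressed relative to control.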

For experiment [2], the target named is Ephrin type-A receptor 2 (Homo sapiens) (UniProt P29317). Kind of experiment: Binding affinity to human EPHA2 at 500 nM by cell-based competition binding assay relative to control in presence of DTT. The method, boiled down: as §1
Experiment [3] deals with T1, Serine/threonine-protein kinase PLK4 (Homo sapiens) (UniProt O00444).
T1 sequence (whole entry): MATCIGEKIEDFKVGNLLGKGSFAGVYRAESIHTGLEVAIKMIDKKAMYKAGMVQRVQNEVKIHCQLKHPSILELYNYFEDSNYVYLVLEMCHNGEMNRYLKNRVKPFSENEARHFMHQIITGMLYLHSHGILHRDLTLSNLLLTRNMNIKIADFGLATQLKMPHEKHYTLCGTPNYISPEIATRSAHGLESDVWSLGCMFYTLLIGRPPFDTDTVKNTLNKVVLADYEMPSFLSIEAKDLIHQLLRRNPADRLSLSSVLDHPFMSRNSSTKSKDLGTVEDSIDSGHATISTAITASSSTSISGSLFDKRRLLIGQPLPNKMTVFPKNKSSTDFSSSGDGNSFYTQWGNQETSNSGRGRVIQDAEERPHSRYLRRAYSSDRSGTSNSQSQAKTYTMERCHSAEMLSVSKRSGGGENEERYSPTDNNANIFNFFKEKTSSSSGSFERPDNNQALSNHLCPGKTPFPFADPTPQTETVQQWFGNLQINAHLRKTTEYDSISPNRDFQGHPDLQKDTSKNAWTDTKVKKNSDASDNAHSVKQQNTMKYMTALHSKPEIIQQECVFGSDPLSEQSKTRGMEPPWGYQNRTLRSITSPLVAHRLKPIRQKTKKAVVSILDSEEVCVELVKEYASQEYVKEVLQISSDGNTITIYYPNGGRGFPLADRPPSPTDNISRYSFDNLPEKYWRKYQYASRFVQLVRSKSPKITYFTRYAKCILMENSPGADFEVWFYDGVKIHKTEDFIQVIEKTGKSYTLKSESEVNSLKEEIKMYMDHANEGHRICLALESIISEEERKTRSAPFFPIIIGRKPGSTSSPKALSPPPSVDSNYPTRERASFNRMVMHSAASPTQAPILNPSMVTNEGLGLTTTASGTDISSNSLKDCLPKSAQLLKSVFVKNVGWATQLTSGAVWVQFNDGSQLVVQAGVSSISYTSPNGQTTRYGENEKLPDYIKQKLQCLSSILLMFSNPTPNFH
The experiment is described as follows: Binding affinity to human PLK4 at 500 nM by cell-based competition binding assay relative to control in presence of DTT.

The test system of experiment [4] is Tyrosine-protein kinase ABL1 (Homo sapiens), P00519 [T315I]. Kind of experiment: Binding affinity to human ABL1 T315I mutant at 500 nM by cell-based competition binding assay relative to control in presence of DTT. The method, boiled down: (§2)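 Kinase binding profiling ran on a commercial (Ambit) competitive binding screen against a panel of 90 kinases. The screen used reducing conditions with 7.5 mM DTT. To withstand the DTT, the bivalent ligand was tested as its amide isostere, with the disulfide replaced. A staurosporine derivative carrying a 3 β-alanine linker was run as the reference compound.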

For experiment [5], the target named is Atypical kinase COQ8A, mitochondrial (Homo sapiens) (UniProt Q8NI60). Kind of experiment: Binding affinity to human ADCK3 at 500 nM by cell-based competition binding assay relative to control in presence of DTT. The method, boiled down: as §2
Experiment [6] addresses Mitogen-activated protein kinase kinase kinase 9 (Homo sapiens) (UniProt P80192). Kind of experiment: Binding affinity to human MLK1 at 500 nM by cell-based competition binding assay relative to control in presence of DTT.
For experiment [7], the target named is Serine/threonine-protein kinase PAK 1 (Homo sapiens) (UniProt Q13153). Kind of experiment: Binding affinity to human PAK1 at 500 nM by cell-based competition binding assay relative to control in presence of DTT.
Experiment [8] has as its target MAP kinase-interacting serine/threonine-protein kinase 2 (Homo sapiens) (UniProt Q9HBH9). Kind of experiment: Binding affinity to human MKNK2 at 200 nM by cell-based competition binding assay relative to control in presence of DTT.
For experiment [9], the target named is Cyclin-dependent kinase 7 (Homo sapiens) (UniProt P50613). The experiment is described as follows: Binding affinity to human CDK7 at 200 nM by cell-based competition binding assay relative to control in presence of DTT. The method, boiled down: as §2
Experiment [10] has as its target Serine/threonine-protein kinase PAK 1 (Homo sapiens) (UniProt Q13153). The experiment is described as follows: Binding affinity to human PAK1 at 50 nM by cell-based competition binding assay relative to control in presence of DTT.
Experiment [11] deals with T2, 3-phosphoinositide-dependent protein kinase 1 (Homo sapiens) (UniProt O15530).
T2 sequence (whole entry): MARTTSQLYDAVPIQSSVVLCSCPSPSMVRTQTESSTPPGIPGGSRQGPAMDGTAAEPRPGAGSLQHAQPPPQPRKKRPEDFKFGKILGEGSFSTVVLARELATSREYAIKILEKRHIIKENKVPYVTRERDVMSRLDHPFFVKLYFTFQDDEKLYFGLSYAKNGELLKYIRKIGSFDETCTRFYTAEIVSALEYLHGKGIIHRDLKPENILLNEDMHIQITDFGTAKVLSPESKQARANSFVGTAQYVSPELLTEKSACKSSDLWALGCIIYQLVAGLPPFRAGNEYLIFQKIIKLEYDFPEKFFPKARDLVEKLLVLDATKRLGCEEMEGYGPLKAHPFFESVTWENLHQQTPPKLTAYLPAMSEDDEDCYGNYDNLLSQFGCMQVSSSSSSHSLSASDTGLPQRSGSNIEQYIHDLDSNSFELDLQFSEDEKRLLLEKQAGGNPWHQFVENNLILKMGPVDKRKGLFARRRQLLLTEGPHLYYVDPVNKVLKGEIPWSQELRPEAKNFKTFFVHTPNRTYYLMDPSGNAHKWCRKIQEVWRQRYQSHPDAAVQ
The experiment is described as follows: Binding affinity to human PDPK1 at 50 nM by cell-based competition binding assay relative to control in presence of DTT.

Sequence of Serine/threonine-protein kinase PAK 1 (Homo sapiens) (Q13153 whole entry): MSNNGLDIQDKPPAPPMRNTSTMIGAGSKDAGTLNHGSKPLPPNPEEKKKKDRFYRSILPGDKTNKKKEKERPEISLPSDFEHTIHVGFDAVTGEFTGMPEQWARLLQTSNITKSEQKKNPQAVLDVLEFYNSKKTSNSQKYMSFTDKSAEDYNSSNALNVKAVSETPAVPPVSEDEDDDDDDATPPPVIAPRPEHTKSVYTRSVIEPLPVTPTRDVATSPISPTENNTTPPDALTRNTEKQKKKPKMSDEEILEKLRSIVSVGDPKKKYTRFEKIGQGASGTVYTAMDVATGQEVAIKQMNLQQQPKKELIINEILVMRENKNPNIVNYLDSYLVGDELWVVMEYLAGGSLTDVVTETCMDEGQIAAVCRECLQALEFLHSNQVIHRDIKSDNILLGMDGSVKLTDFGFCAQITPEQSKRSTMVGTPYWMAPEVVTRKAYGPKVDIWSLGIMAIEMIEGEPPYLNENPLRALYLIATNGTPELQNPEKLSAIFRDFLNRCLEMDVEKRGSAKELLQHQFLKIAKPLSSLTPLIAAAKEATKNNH
Sequence of Ephrin type-A receptor 2 (Homo sapiens) (P29317 whole entry): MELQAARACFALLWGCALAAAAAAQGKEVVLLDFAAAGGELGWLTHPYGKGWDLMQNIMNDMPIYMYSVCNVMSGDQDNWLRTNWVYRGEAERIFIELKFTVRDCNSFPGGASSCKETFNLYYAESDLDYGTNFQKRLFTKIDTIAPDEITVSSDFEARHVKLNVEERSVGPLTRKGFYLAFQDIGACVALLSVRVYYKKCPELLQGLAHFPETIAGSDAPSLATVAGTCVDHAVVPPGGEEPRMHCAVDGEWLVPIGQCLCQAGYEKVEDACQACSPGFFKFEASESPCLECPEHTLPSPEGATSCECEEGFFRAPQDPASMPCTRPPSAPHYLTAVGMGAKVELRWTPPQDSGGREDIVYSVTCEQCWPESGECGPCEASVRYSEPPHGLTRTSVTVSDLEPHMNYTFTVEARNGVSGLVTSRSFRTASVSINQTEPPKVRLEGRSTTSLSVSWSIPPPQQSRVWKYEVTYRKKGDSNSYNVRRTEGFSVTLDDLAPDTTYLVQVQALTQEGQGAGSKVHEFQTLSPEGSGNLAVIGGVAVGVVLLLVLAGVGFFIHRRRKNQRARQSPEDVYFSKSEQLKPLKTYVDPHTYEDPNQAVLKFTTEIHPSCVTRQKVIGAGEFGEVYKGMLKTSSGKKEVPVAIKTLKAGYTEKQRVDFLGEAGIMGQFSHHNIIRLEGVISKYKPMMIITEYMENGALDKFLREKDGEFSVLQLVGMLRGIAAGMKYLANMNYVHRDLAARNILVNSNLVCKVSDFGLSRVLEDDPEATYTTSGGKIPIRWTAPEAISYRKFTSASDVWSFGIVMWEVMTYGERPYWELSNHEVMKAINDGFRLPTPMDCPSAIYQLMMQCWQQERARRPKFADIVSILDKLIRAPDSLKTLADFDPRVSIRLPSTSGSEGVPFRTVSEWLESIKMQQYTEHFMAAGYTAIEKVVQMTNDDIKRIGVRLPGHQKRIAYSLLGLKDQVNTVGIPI
Sequence of Casein kinase I isoform delta (Homo sapiens) (P48730 whole entry, looked up, canonical isoform): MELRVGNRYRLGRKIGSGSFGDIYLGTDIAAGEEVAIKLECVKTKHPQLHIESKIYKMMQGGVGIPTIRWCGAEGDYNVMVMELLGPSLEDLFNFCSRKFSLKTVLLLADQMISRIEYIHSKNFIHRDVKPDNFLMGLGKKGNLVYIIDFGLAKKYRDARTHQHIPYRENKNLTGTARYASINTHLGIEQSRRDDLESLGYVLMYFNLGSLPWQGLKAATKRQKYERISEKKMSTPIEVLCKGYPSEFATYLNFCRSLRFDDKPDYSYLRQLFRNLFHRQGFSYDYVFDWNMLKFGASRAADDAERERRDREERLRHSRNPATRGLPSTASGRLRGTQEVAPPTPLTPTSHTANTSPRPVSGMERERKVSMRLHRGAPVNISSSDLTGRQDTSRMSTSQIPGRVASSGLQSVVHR
Sequence of Atypical kinase COQ8A, mitochondrial (Homo sapiens) (Q8NI60 163-647 limits assumed): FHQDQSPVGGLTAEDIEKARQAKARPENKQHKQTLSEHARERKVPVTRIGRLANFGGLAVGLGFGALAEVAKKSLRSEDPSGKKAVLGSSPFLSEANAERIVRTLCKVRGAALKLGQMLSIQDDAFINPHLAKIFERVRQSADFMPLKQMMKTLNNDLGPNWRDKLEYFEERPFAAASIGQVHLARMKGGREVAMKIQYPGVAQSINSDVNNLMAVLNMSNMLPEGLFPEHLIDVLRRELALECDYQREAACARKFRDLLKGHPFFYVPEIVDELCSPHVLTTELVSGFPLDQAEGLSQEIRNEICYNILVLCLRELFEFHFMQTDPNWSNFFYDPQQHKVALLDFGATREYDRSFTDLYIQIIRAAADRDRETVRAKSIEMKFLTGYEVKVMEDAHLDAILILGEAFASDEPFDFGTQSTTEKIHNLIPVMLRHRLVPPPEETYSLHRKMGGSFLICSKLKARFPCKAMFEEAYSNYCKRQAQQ
Sequence of Cyclin-dependent kinase 7 (Homo sapiens) (P50613 whole entry): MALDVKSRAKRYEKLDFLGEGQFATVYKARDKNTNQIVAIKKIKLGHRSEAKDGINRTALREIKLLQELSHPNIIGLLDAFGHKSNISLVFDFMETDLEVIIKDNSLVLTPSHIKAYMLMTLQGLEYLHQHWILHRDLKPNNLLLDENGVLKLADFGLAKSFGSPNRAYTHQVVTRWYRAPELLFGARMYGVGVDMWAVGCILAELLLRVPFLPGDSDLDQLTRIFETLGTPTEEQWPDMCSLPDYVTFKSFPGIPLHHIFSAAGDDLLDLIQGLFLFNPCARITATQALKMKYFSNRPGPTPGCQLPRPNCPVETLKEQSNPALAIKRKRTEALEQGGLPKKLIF
Sequence of Mitogen-activated protein kinase kinase kinase 9 (Homo sapiens) (P80192 whole entry, looked up): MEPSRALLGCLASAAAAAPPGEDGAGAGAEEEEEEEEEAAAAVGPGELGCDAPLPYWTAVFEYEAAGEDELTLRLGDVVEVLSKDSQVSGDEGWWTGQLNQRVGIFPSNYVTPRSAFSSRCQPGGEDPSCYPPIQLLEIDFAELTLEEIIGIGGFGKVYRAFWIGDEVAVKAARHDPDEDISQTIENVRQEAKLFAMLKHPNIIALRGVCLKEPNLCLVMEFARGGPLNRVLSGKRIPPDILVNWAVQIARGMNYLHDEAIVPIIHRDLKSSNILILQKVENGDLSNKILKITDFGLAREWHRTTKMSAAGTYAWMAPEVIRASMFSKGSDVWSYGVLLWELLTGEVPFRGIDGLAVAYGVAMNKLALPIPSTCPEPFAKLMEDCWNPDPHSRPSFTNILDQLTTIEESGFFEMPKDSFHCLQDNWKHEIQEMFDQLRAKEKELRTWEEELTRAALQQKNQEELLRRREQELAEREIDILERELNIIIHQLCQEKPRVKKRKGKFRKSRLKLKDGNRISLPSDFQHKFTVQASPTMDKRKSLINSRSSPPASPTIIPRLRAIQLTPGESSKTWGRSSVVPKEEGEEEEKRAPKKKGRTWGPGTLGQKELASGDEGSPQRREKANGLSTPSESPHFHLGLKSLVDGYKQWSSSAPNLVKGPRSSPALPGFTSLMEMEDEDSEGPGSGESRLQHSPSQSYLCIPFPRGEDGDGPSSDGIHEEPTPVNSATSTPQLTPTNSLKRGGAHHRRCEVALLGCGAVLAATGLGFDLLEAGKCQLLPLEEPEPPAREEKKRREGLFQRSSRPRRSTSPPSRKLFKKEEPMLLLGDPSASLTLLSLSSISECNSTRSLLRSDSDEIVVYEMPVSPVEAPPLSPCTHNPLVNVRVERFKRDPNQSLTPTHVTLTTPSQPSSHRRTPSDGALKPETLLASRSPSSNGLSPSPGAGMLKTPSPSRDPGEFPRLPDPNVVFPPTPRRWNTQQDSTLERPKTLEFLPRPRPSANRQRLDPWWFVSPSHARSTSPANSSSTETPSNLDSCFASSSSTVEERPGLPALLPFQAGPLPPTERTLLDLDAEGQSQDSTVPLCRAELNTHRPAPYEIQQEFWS
Sequence of MAP kinase-interacting serine/threonine-protein kinase 2 (Homo sapiens) (Q9HBH9 whole entry, looked up): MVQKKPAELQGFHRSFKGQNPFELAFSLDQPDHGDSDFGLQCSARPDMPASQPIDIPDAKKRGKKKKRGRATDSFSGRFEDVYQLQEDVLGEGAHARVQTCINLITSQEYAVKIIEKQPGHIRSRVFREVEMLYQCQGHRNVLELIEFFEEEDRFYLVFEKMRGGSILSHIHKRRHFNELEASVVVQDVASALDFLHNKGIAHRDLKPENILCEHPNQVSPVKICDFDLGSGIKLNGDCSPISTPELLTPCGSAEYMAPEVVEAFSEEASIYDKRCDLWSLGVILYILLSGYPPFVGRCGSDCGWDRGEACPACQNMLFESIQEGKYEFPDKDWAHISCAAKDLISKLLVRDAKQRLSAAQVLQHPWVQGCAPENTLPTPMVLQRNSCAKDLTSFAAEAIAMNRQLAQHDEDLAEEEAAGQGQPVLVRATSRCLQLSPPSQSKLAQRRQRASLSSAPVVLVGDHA

Take `CO[C@@H]1[C@H](N(C)C(=O)CCC(=O)NCCC(=O)NCCC(=O)NCCC(N)=O)C[C@H]2O[C@]1(C)n1c3ccccc3c3c4c(c5c6ccccc6n2c5c31)C(=O)NC4`: the Activity in experiment [1] came to 89%; in [2], 80%; in experiment [3], 3.6%; in experiment [4], 35%; in [5], 91%; in experiment [6], 0.55%. Moreover, the Activity in experiment [7] was determined as 4%.

Turning to `CO[C@@H]1[C@H](N(C)C(=O)CCC(=O)NCCC(=O)NCCC(=O)NCCC(=O)NCCC(=O)NCCC(=O)NCCC(=O)NCCC(=O)N[C@H]2CSSC[C@@H](C(=O)NCC(N)=O)NC(=O)CNC(=O)[C@H](Cc3ccccc3)NC(=O)[C@H](C(C)C)NC(=O)[C@H](CCCNC(=N)N)NC(=O)[C@H](Cc3ccccc3)NC(=O)[C@H](C(C)C)NC2=O)C[C@H]2O[C@]1(C)n1c3ccccc3c3c4c(c5c6ccccc6n2c5c31)C(=O)NC4` ({Staurosporine-Suc-βAla-βAla-βAla-βAla-βAla-βAla-βAla}-CVFRVFGCG-NH2; disulfide 1-8), the Activity in [8] amounted to 57%; in experiment [9], 74%.

As to `CO[C@@H]1[C@H](N(C)C(=O)CCC(=O)NCCC(=O)NCCC(=O)NCCC(=O)NCCC(=O)NCCC(=O)NCCC(=O)NCCC(=O)N[C@H]2CNC(=O)C[C@@H](C(N)=O)NC(=O)CNC(=O)[C@H](Cc3ccccc3)NC(=O)[C@H](C(C)C)NC(=O)[C@H](CCCNC(=N)N)NC(=O)[C@H](Cc3ccccc3)NC(=O)[C@H](C(C)C)NC2=O)C[C@H]2O[C@]1(C)n1c3ccccc3c3c4c(c5c6ccccc6n2c5c31)C(=O)NC4` ({Staurosporine-Suc-βAla-βAla-βAla-βAla-βAla-βAla-βAla}-[Dap]VFRVFGD-NH2; lactam 1-8), the Activity is 66% in experiment [10] and 48% in experiment [11].

The values are drawn from ChEMBL document CHEMBL1152541, “Staurosporine tethered peptide ligands that target cAMP-dependent protein kinase (PKA): optimization and selectivity profiling” (Bioorg Med Chem, 2009).
